Data on one molecule can be found in ChEMBL document CHEMBL2311478, “Macrolactonolides: a novel class of anti-inflammatory compounds” (Bioorg Med Chem, 2013).

Data set [1] concerns PBMC. Nature of the data set: cells. In kind it is functional, cell-based. The settings on record: Homo sapiens, 48 h.
The test system of data set [2] is PBMC. In words: Antiinflammatory activity in human PBMC assessed as inhibition of LPS-induced MIP1alpha production after 6 hrs. In kind it is functional, cell-based. The gist of the method:
(§1)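 Thawed cryopreserved human PBMCs were preincubated 1 h at 37 °C, 5% CO2, then exposed to test compound for 1 h before LPS, anti-CD3 or PHA stimulation. Supernatants were collected at 6, 24 or 48 h according to each cytokine's peak, and cytokines quantified by Luminex multiplex bead assay. 10-point titration starting at 20 µM, in duplicate, with constant DMSO. Parallel Alamar Blue cytotoxicity check under 48 h PHA.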

For data set [3], the system named is Rattus norvegicus. In words: Antiinflammatory activity against ovalbumin-induced airway allergic Brown-Norway rat model assessed as decrease of total cell in bronchoalveolar lavage fluid at 32 mg/kg administered intranasally as dry powder measured on day 29 after ovalbumin challenge (reference value: 53.1%). The data set is classed as functional, Lung. The arrangement: scale not given: the % may be the effect or the level left.

The test system of data set [4] is Escherichia coli. Nature of the data set: Antibacterial activity against Escherichia coli ATCC 25922 by broth microdilution method. In kind it is functional. The procedure, abridged:
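CLSI broth microdilution with double dilutions in 96-well plates. For streptococci, 5% horse serum replaced lysed blood in the medium. Inocula were grown on Columbia agar with 5% sheep blood for streptococci, Mueller–Hinton chocolate agar for H. influenzae, and Mueller–Hinton agar for staphylococci. Read-out is MIC in mg/L.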

For data set [5], the system named is PBMC. Nature of the data set: Antiinflammatory activity in human PBMC assessed as inhibition of PHA-induced IFNgamma production after 24 hrs. The data set is classed as functional, cell-based. The gist of the method: as §1
The subject of data set [6] is Streptococcus pyogenes. Nature of the data set: Antibacterial activity against constitutive-resistant to macrolide, licosamide and streptogramin Streptococcus pyogenes 166 GR-Micro by broth microdilution method. The data set is classed as functional. The gist of the method:
(§2)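 MICs by CLSI broth microdilution with double dilutions, except that Streptococcus medium used 5% horse serum in place of lysed blood. Bacteria were pre-grown on Columbia agar with 5% sheep blood (streptococci) or Mueller–Hinton agar (staphylococci).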
Background: Dilution methods test growth across graded concentrations, often in twofold steps.

Data set [7] concerns PBMC. In words: Antiinflammatory activity in human PBMC assessed as inhibition of PHA-induced IL-1beta production after 6 hrs. The data set is classed as functional, cell-based. The gist of the method: as §1
Data set [8] in a line: Cmax in Balb/c mouse plasma at 2 mg/kg, administered intranasally. In kind it is ADME, organism-based. Further details: route nasal, dose 2 mg/kg. The conditions noted are these: inhaled or intranasal. The procedure, abridged:
(§3)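 Male Balb/c mice (21–25 g) dosed intranasally with freshly prepared formulation in 1% DMSO plus 0.125% CMC. Terminal bleeding and lung collection from 5 min to 72 h. K2EDTA blood taken as blood aliquots or spun for plasma. Lung homogenised 1:5 in water. Samples were protein-precipitated with acetonitrile/methanol (2:1) plus roxithromycin internal standard and quantified by LC–MS/MS. LLOQ 0.5 ng/mL (blood/plasma) and 2.5 ng/mL (lung).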

Data set [9] concerns PBMC. In words: Antiinflammatory activity in human PBMC assessed as inhibition of PHA-induced IP-10 production after 24 hrs. The data set is classed as functional, cell-based. The gist of the method:
as §1

A short description of data set [10]: Cmax in Balb/c mouse blood at 2 mg/kg, administered intranasally. The settings on record: whole blood, inhaled or intranasal. The arrangement: dose 2 mg/kg, route nasal. The data set is classed as ADME, organism-based. The gist of the method:
as §3

The test system of data set [11] is PBMC. Nature of the data set: Antiinflammatory activity in human PBMC assessed as inhibition of PHA-induced IL-13 production after 24 hrs. The data set is classed as functional, cell-based. The procedure, abridged: as §1
Data set [12] deals with Streptococcus pyogenes. In words: Antibacterial activity against inducible-resistant to macrolide, licosamide and streptogramin Streptococcus pyogenes Finland 11 by broth microdilution method. In kind it is functional. The gist of the method: as §2
Data set [13] is described as follows: Cmax in Balb/c mouse lung at 2 mg/kg, administered intranasally. The data set is classed as ADME, organism-based. Further details: dose 2 mg/kg, route nasal. The settings on record: inhaled or intranasal. The gist of the method:
as §3

Data set [14] has as its system Streptococcus pneumoniae. In words: Antibacterial activity against efflux mediated macrolide-resistant Streptococcus pneumoniae Ci137 by broth microdilution method. The data set is classed as functional. The gist of the method:
as §2

The pEC50 is −log10 of the EC50, conventionally taken in molar units. One may read the MIC as the least concentration at which growth counts as inhibited. As usually defined, the Cmax is the maximum level reached in the sampled fluid or tissue.

pEC50: −log10 of the molar value. Converted amounts (≈) assume the structure as drawn.

For `CC[C@H]1OC(=O)[C@H](C)[C@@H](O[C@H]2C[C@@](C)(OC)[C@@H](O)[C@H](C)O2)[C@H](C)[C@@H](O[C@@H]2O[C@H](C)C[C@H](N(C)C)[C@H]2O)[C@](C)(O)C[C@@H](C)CN(CCCNC(=O)[C@H]2[C@H](C)C[C@H]3[C@@H]4CCC5=CC(=O)C=C[C@]5(C)[C@@]4(F)[C@@H](O)C[C@@]32C)[C@H](C)[C@@H](O)[C@]1(C)O`, the pEC50 was 6.96 in data set [1]; 5.10 in data set [2]; 7.17 in data set [5]; 4.86 in data set [7]; less than 4.70 in data set [9]; 6.38 in [11]. Moreover, in [3], the Activity came out at 43.6%. Besides, the MIC was more than 64 µg/mL in data set [4], more than 64 µg/mL in data set [6], 32 µg/mL (≈ 28.2 µM) in [12] and 32 µg/mL (≈ 28.2 µM) in data set [14]. The figures for the maximum concentration (Cmax) in data set [8], in [10] and in data set [13] were 223 ng/mL, 169 ng/mL and 2410 ng/mL, respectively.
